Tests used:
HT-29 [1] = assay: Cellular uptake in human HT-29 cells after 6 hrs by flow cytometer; format: ADME, cell-based; settings: ht-29, 6 h
Summary of the method: (§1)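 Cells plated at 1 x 10^5 per well, grown 24 h at 37°C, then exposed to conjugate in serum-free medium (0.16–100 µM) for 6 h at 37°C. Cells detached with trypsin/EDTA, resuspended in FCS-free medium and analysed by flow cytometry. Read-out is the percentage of daunorubicin-positive living cells. Duplicate samples at each concentration; each experiment repeated twice.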

MCF7 [2] = assay: Cellular uptake in human MCF7 cells after 6 hrs by flow cytometer; format: ADME, cell-based; settings: mcf7, 6 h; summary of the method: as §1
HT-29 [3] = assay: Cytostatic activity against human HT-29 cells compound incubated for 6 hrs followed by compound wash out measured after 72 hrs by MTT assay; format: functional, cell-based
Summary of the method: (§2)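 Cells plated at 5×10^3 per well and grown 24 h. Exposed 6 h to compound in serum-free RPMI-1640 (2.6×10^-4–10^2 µM, six parallels per concentration), washed twice, then cultured 72 h in serum-containing medium. MTT added at 367 µg/mL final for 3.5 h; crystals dissolved in DMSO; OD540 minus OD620 read. Cytostasis% = [1−(OD_treated/OD_control)]×100; IC50 taken from a sigmoidal fit. Three independent experiments, averaged.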

MCF7 [4] = assay: Cytostatic activity against human MCF7 cells compound incubated for 6 hrs followed by compound wash out measured after 72 hrs by MTT assay; format: functional, cell-based; summary of the method: as §2
[5] = molecular target: T1, Gonadotropin-releasing hormone receptor (Homo sapiens, UniProt P30968); assay: Displacement of [125I][D-Trp6]GnRH1 from GnRH receptor expressed in human pituitary membrane by gamma counting; format: cell membranes
T1 sequence (P30968 whole entry): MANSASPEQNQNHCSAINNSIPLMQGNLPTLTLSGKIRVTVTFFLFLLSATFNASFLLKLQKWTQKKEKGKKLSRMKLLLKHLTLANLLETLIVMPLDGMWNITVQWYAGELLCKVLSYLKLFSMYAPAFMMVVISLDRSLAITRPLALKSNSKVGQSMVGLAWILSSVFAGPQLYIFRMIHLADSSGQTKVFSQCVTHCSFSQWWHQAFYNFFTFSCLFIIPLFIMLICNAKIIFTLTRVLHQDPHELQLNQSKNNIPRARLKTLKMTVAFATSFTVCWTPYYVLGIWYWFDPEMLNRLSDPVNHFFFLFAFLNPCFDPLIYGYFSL
Summary of the method: (§3)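 Membranes came from autopsy anterior pituitary or a surgical prostate cancer specimen, homogenized in 50 mM Tris-HCl pH 7.4 with protease inhibitors and ultracentrifuged. 50–160 µg protein was incubated with 60-80,000 cpm [125I][D-Trp6]GnRH-I and competitor (10^-12–10^-6 M). Bound ligand was pelleted through ice-cold 1.5% BSA buffer and gamma-counted. IC50 (50% inhibition of specific binding) came from curve fitting; mean ± SE of 2–3 experiments, duplicate or triplicate.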

[6] = molecular target: T1, Gonadotropin-releasing hormone receptor; assay: Displacement of [125I][D-Trp6]GnRH1 from GnRH receptor expressed in human prostate cancer membrane by gamma counting; format: cell membranes, Prostate gland; summary of the method: as §3
[7] = Metabolic stability […] assessed as alpha-chymotrypsin-mediated compound degradation after 6 hrs by LC-MS analysis; format: ADME, cell-free; settings: read-out: Drug degradation
Summary of the method: (§4)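 Digestion with α-chymotrypsin at an enzyme:substrate ratio of 1:50 (w/w) in 100 mM Tris-HCl/10 mM CaCl₂, pH 7.8, at 25°C. Aliquots taken at 5 min and 1, 2, 4, 6, 8 and 24 h, quenched with acetic acid, and analysed by LC-MS for intact conjugate and cleavage fragments.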

Serum = assay: Metabolic stability […] assessed as alpha-chymotrypsin-mediated compound degradation after 24 hrs by LC-MS analysis; format: ADME, cell-free; summary of the method: as §4
[8] = Drug metabolism in rat liver lysosomal homogenate after 2 hrs by LC-MS analysis; format: ADME, tissue-based; settings: tissue homogenate
Summary of the method: (§5)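 Conjugate at 0.1 µg/µL in 0.2 M NaOAc pH 5.0, mixed 1:1 (w/w) with rat liver lysosomal homogenate (protein 17.4 µg/µL by BCA). Incubated at 37°C; aliquots taken at 5 min and 1, 2, 4, 6, 8 and 24 h. Fragments identified by ESI ion-trap LC-MS on a C18 column with a formic acid/acetonitrile gradient, positive mode, m/z 100–2500.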

[9] = Chemical stability of the compound in serum-free DMEM cell culture media after 6 hrs by RP-HPLC analysis; format: physicochemical
Summary of the method: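 Conjugate dissolved in water (20% of final volume), then diluted with serum-free DMEM to a final 0.5 mg/mL. Incubated at 37°C for 6 h with hourly sampling. Monitored by analytical RP-HPLC on a C18 or CN column, gradient of 0.1% TFA water/MeCN, detection at 220 nm.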

[10] = Drug metabolism in rat liver lysosomal homogenate after 24 hrs by LC-MS analysis; format: ADME, tissue-based; settings: tissue homogenate; summary of the method: as §5
HT-29 [11] = assay: Cellular uptake in human HT-29 cells at 20 uM after 6 hrs by flow cytometer; format: ADME, cell-based; settings: ht-29, 6 h
Summary of the method: (§6)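 Cells were seeded at 1 x 10^5 per well and grown 24 h. MCF-7 were kept in DMEM and HT-29 in RPMI-1640, each with 10% FCS, at 37°C and 5% CO2. Cells were exposed to bioconjugate in serum-free medium (0.16–100 µM) for 6 h at 37°C, then detached with trypsin/EDTA. Flow cytometry gave % daunorubicin-positive living cells; duplicates, two independent experiments, mean ± SD.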

HT-29 [12] = assay: Cellular uptake in human HT-29 cells at 100 uM after 6 hrs by flow cytometer; format: ADME, cell-based; settings: ht-29, 6 h; summary of the method: as §6
MCF7 [13] = assay: Cellular uptake in human MCF7 cells at 20 uM after 6 hrs by flow cytometer; format: ADME, cell-based; settings: mcf7, 6 h; summary of the method: as §6
MCF7 [14] = assay: Cellular uptake in human MCF7 cells at 100 uM after 6 hrs by flow cytometer; format: ADME, cell-based; settings: mcf7, 6 h; summary of the method: as §6
[15] = Metabolic stability in human serum assessed as alpha-chymotrypsin-mediated compound degradation after 4 hrs by LC-MS analysis; format: ADME, cell-free; settings: Tris-HCl/CaCl2 buffer; in the assay text read “in Tris-HCl/CaCl2 buffer” for “in human serum”; read-out: Drug degradation; summary of the method: as §4
[16] = Metabolic stability in presence of alpha-chymotrypsin assessed as compound remaining after 6 hrs by LC-MS analysis
[17] = Metabolic stability […] assessed as alpha-chymotrypsin-mediated compound degradation after 8 hrs by LC-MS analysis; format: ADME, cell-free; settings: read-out: Drug degradation; summary of the method: as §4
MCF7 [18] = assay: Cellular uptake in human MCF7 cells at 4 uM after 6 hrs by flow cytometer; format: ADME, cell-based; settings: mcf7, 6 h; summary of the method: as §1
[19] = Octanol-water partition coefficient, log P of the compound by shake flask method; format: physicochemical
Summary of the method: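 Shake-flask octanol/water partitioning with RP-HPLC quantitation. P calculated as the ratio of octanol to water HPLC peak areas, then converted to logP.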

SMILES	Drug uptake (HT-29 [1])	Drug uptake (MCF7 [2])	IC50 (HT-29 [3])	IC50 (MCF7 [4])	metabolised at 6 h [7]	Stability (Serum)	Drug metabolism [8]	Stability [9]	Drug metabolism [10]	other results
COc1cccc2c1C(=O)c1c(O)c3c(c(O)c1C2=O)C[C@@](O)(/C(C)=N/OCC(=O)NCCCC[C@@H](NC(=O)[C@H](Cc1ccc(O)cc1)NC(=O)[C@H](CO)NC(=O)[C@H](Cc1c[nH]c2ccccc12)NC(=O)[C@H](Cc1cnc[nH]1)NC(=O)[C@@H]1CCC(=O)N1)C(=O)N[C@@H](CC(C)C)C(=O)N[C@@H](CCCNC(=N)N)C(=O)N1CCC[C@H]1C(=O)NCC(N)=O)C[C@@H]3O[C@H]1C[C@H](N)[C@H](O)[C@H](C)O1	Dose-dependent effect	Dose-dependent effect	20.2 µM	4.1 µM						IC50 [5]: 0.00162 µM; IC50 [6]: 0.0165 µM
CCC(=O)NCCCC[C@H](NC(=O)[C@H](Cc1c[nH]c2ccccc12)NC(=O)[C@H](Cc1cnc[nH]1)NC(=O)[C@@H]1CCC(=O)N1)C(=O)N[C@@H](Cc1cnc[nH]1)C(=O)N[C@@H](CC(=O)O)C(=O)N[C@@H](Cc1c[nH]c2ccccc12)C(=O)N[C@@H](CCCCNC(=O)CO/N=C(\C)[C@]1(O)Cc2c(O)c3c(c(O)c2[C@@H](O[C@H]2C[C@H](N)[C@H](O)[C@H](C)O2)C1)C(=O)c1c(OC)cccc1C3=O)C(=O)N1CCC[C@H]1C(=O)NCC(N)=O	Dose-dependent effect	Dose-dependent effect	17.2 µM	3.6 µM	45%	Unstable	Active	Stable	Active	
COc1cccc2c1C(=O)c1c(O)c3c(c(O)c1C2=O)C[C@@](O)(/C(C)=N/OCC(=O)NCCCC[C@H](NC(=O)[C@H](Cc1c[nH]c2ccccc12)NC(=O)[C@H](CC(=O)O)NC(=O)[C@H](Cc1cnc[nH]1)NC(=O)[C@H](CCCCNC(=O)C(C)C)NC(=O)[C@H](Cc1c[nH]c2ccccc12)NC(=O)[C@H](Cc1cnc[nH]1)NC(=O)[C@@H]1CCC(=O)N1)C(=O)N1CCC[C@H]1C(=O)NCC(N)=O)C[C@@H]3O[C@H]1C[C@H](N)[C@H](O)[C@H](C)O1	Dose-dependent effect	Dose-dependent effect	2 µM	2.2 µM	90%	Unstable	Active	Stable	Active	Drug uptake (HT-29 [11]): 96.9%; Drug uptake (HT-29 [12]): 99.9%; Drug uptake (MCF7 [13]): 93.3%; Drug uptake (MCF7 [14]): 99.7%; metabolised at 4 h [15]: 60%; remaining at 6 h [16]: 10%
C/C=C/C(=O)NCCCC[C@H](NC(=O)[C@H](Cc1c[nH]c2ccccc12)NC(=O)[C@H](Cc1cnc[nH]1)NC(=O)[C@@H]1CCC(=O)N1)C(=O)N[C@@H](Cc1cnc[nH]1)C(=O)N[C@@H](CC(=O)O)C(=O)N[C@@H](Cc1c[nH]c2ccccc12)C(=O)N[C@@H](CCCCNC(=O)CO/N=C(\C)[C@]1(O)Cc2c(O)c3c(c(O)c2[C@@H](O[C@H]2C[C@H](N)[C@H](O)[C@H](C)O2)C1)C(=O)c1c(OC)cccc1C3=O)C(=O)N1CCC[C@H]1C(=O)NCC(N)=O	Dose-dependent effect	Dose-dependent effect	13.6 µM	1.6 µM	50%	Unstable	Active	Stable	Active	
COc1cccc2c1C(=O)c1c(O)c3c(c(O)c1C2=O)C[C@@](O)(/C(C)=N/OCC(=O)NCCCC[C@H](NC(=O)[C@H](Cc1c[nH]c2ccccc12)NC(=O)[C@H](CC(=O)O)NC(=O)[C@H](Cc1cnc[nH]1)NC(=O)[C@H](CCCCNC(=O)CC(C)C)NC(=O)[C@H](Cc1c[nH]c2ccccc12)NC(=O)[C@H](Cc1cnc[nH]1)NC(=O)[C@@H]1CCC(=O)N1)C(=O)N1CCC[C@H]1C(=O)NCC(N)=O)C[C@@H]3O[C@H]1C[C@H](N)[C@H](O)[C@H](C)O1	Dose-dependent effect	Dose-dependent effect	16.4 µM	2.5 µM	34%	Unstable	Active	Stable	Active	metabolised at 8 h [17]: 50%
CCCCCC(=O)NCCCC[C@H](NC(=O)[C@H](Cc1c[nH]c2ccccc12)NC(=O)[C@H](Cc1cnc[nH]1)NC(=O)[C@@H]1CCC(=O)N1)C(=O)N[C@@H](Cc1cnc[nH]1)C(=O)N[C@@H](CC(=O)O)C(=O)N[C@@H](Cc1c[nH]c2ccccc12)C(=O)N[C@@H](CCCCNC(=O)CO/N=C(\C)[C@]1(O)Cc2c(O)c3c(c(O)c2[C@@H](O[C@H]2C[C@H](N)[C@H](O)[C@H](C)O2)C1)C(=O)c1c(OC)cccc1C3=O)C(=O)N1CCC[C@H]1C(=O)NCC(N)=O	Dose-dependent effect	Dose-dependent effect	20.1 µM	1.5 µM	30%		Active	Stable	Active	Drug degradation (Serum): 90%
CCCCCCCCCCCCCC(=O)NCCCC[C@H](NC(=O)[C@H](Cc1c[nH]c2ccccc12)NC(=O)[C@H](Cc1cnc[nH]1)NC(=O)[C@@H]1CCC(=O)N1)C(=O)N[C@@H](Cc1cnc[nH]1)C(=O)N[C@@H](CC(=O)O)C(=O)N[C@@H](Cc1c[nH]c2ccccc12)C(=O)N[C@@H](CCCCNC(=O)CO/N=C(\C)[C@]1(O)Cc2c(O)c3c(c(O)c2[C@@H](O[C@H]2C[C@H](N)[C@H](O)[C@H](C)O2)C1)C(=O)c1c(OC)cccc1C3=O)C(=O)N1CCC[C@H]1C(=O)NCC(N)=O	Dose-dependent effect	Dose-dependent effect	37.4 µM	6.8 µM			Active	Stable	Active	Drug uptake (MCF7 [18]): 41.3%; logP [19]: -0.596
COc1cccc2c1C(=O)c1c(O)c3c(c(O)c1C2=O)C[C@@](O)(/C(C)=N/OCC(=O)NCCCC[C@H](NC(=O)[C@H](Cc1c[nH]c2ccccc12)NC(=O)[C@H](CC(=O)O)NC(=O)[C@H](Cc1cnc[nH]1)NC(=O)[C@H](CCCCN)NC(=O)[C@H](Cc1c[nH]c2ccccc12)NC(=O)[C@H](Cc1cnc[nH]1)NC(=O)[C@@H]1CCC(=O)N1)C(=O)N1CCC[C@H]1C(=O)NCC(N)=O)C[C@@H]3O[C@H]1C[C@H](N)[C@H](O)[C@H](C)O1	Dose-dependent effect	Dose-dependent effect	8.1 µM	2.6 µM						

— ChEMBL document CHEMBL2086240, “Enhanced cellular uptake and in vitro antitumor activity of short-chain fatty acid acylated daunorubicin-GnRH-III bioconjugates” (Eur J Med Chem, 2012)
